Published values pooled from the literature.
Target: D(2) dopamine receptor (DRD2, Homo sapiens, UniProt P14416)

| Compound | read-out | mode | technique | endpoint | result |
| --- | --- | --- | --- | --- | --- |
| O=C1c2ccccc2CCN1CCCCN1CCN(c2cccc(Cl)c2Cl)CC1 | ligand displacement |  | radioligand | Ki | 0.014 µM |
| CNC(=O)[C@@]12C[C@@H]1[C@@H](n1cnc3c(NC)nc(C#Cc4cccs4)nc31)[C@H](O)[C@@H]2O | cell-free assay |  | radioligand | Ki | > 10 µM |
| O=C1c2ccccc2CCN1CCCCN1CCN(c2ccccn2)CC1 | ligand displacement |  | radioligand | Ki | 0.805 µM |
| Oc1cccc(CCC2=NCCN2CCc2ccccc2)c1 | ligand displacement |  | radioligand | Ki | > 10 µM |
| COc1ccc2c(c1)C(=O)N(CCCN1CCN(c3ccccc3OC)CC1)C2 | ligand displacement |  | radioligand | Ki | 1.5 µM |
| CCOCc1nc(O)c(-c2nnc(Cc3ccc(Cl)cn3)o2)c(O)c1-c1c(OC)cccc1OC | ligand displacement |  | radioligand | IC50 | > 30 µM |
| CCN(CC)c1ccc(C2Nc3ccc(C(=O)c4ccccc4)cc3NC3=C2C(=O)CC(C)(C)C3)cc1 (centres unmarked) | cell-free assay |  | radioligand | Ki | > 10 µM |
| Oc1cccc(CCC2=NCCN2Cc2ccccc2)c1 | ligand displacement |  | radioligand | Ki | > 10 µM |
| FC(F)(F)c1nc2cc(OCCCCN3CCN(c4cccc(Cl)c4Cl)CC3)ccc2s1 | cAMP | agonist | luciferase | EC50 | 0.14 µM |
| CCCCN1CCC(COC(=O)c2ccc(N)c(OCF)c2)CC1 | cell-free assay |  | radioligand | Ki | > 10 µM |
| CC(C)c1nc2cc(OCCCCN3CCN(c4cccc5c4OCCN5)CC3)ccc2s1 | β-arrestin recruitment | agonist |  | EC50 | 0.016 µM |
| COc1ccc(CCC2=NCCN2CCc2ccccc2)cc1 | ligand displacement |  | radioligand | Ki | > 10 µM |
| CCc1nc2cc(OCCCCN3CCN(c4cccc(Cl)c4Cl)CC3)ccc2s1 | cAMP | agonist | luciferase | EC50 | 0.098 µM |
| CCO[C@H]1CCN(Cc2c(OC)cc(C)c3[nH]ccc23)[C@H](c2ccc(C(=O)O)cc2)C1 | cell-free assay |  |  | Kd | > 30 µM |
